Screening data: PubChem BioAssay, several laboratories
Most compounds without a hit are left out; they make up all but 1.8% or so of the library.
ARNT TACC3 PPI: disrupts binding between human ARNT and TACC3 | Q9Y6A5 | AlphaScreen His-ARNT PAS-B/GST-TACC3 binding, luminescence; TACC3 fragment carries E629A point mutation | inhibition, % at 9.99 µM | 390,000 compounds, 0.66% hits | AID 623870;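 active = mean inhibition of replicates at least 50% and at least half of replicates each reaching 50%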;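 also: 0% = complete ARNT plus TACC3 wells and 100% = ARNT alone without TACC3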
Tn6 DDE FP: DD(E)-Tn6 binding inhibition, primary FP screen | P02675 | Fibrin DD(E) TRITC-Tn6 fluorescence polarization displacement | inhibition, % at 8.3 µM | 370,000 compounds, 0.21% hits | AID 720509;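 active = inhibition above a per-campaign cutoff: mean of compounds within control limits plus 3 SD, cut at about 15% in these data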;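 also: 0% = median of all compound wells on the plate and 100% = blocking peptide control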
Target sequence (P02675 whole entry, looked up): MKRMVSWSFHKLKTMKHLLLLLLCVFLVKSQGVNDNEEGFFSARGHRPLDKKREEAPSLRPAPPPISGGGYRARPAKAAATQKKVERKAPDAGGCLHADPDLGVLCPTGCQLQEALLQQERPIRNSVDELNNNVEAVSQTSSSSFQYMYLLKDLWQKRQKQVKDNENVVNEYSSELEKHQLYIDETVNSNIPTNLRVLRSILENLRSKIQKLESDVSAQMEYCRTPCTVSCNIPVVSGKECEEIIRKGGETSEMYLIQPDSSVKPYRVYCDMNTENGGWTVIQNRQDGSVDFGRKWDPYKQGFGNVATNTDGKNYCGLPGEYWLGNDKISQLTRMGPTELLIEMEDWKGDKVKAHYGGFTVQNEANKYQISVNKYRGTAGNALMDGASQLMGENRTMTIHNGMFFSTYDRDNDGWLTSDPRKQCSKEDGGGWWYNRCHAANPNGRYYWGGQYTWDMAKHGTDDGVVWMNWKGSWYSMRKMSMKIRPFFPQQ
DDE Tn7 FP inh: disrupts Tn7 cyclic peptide binding to fibrin D-Dimer-E complex; FP displacement of FITC-Tn7 peptide from fibrin DD(E); 0% = median of compound wells per plate; P02675; inhibition, % at 8.3 µM; 370,000 compounds, 0.13% hits;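 active = inhibition above the mean of compounds falling within the control limits plus 3 SD of them, cut at about 14% in these data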;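 also: 0% = plate median of compound wells and 100% = 10 µM Aha-Tn7 peptide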
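Test system: human clot-derived fibrin DD(E) complex / Quantity: 2 µM final DD(E) protein / Incubation: 10 min plus 3 h, room temperature / Measured by: fluorescence polarization / Benchmarks: high control of 10 µM Aha-Tn7 peptide / Replicates: singlicate testing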
GRK2 inh: blocks RNA aptamer binding to human GRK2 | P25098 | bead flow cytometry, FAM-aptamer displacement from GRK2 | inhibition of aptamer binding, % at 10 µM | 330,000 compounds, 0.59% hits | AID 488847;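 active = inhibition of aptamer binding above 40%, roughly 3 SD of noise, on plates passing a quality check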;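 also: median bead fluorescence of bound FAM aptamer so fluorescent compounds give negative values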
CAL PDZ FP-1: blocks peptide binding to the human CAL PDZ domain; inhibition, % at 24.9 µM; AID 602252; 300,000 compounds, 0.92% hits; purified CAL PDZ, TMR-peptide fluorescence polarization, 1 h;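 active = mean inhibition of at least 30% with at least half of replicates also reaching 30%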;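 also: 0% = DMSO neutral control and 100% = excess unlabeled competitor peptide PRC23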
CAL PDZ FP-2: blocks peptide binding to human CAL PDZ domain. purified CAL PDZ, TMR-peptide fluorescence polarization, 1 h. inhibition, % at 20 µM. 330,000 compounds, 0.02% hits;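 active = highest replicate inhibition of at least 40%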;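 also: plate controls were DMSO neutral control wells for no effect and unlabeled competitor peptide control wells for full effect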
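Material – purified CerCALP PDZ construct · Detection – FP readout, S and P plane fluorescence · Measure – percent inhibition from loss of millipolarization · Controls – unlabelled peptide for full inhibition, DMSO wells as neutral · Probe or stimulus – TMR-labelled reporter peptide T*-PRC34 bound in PDZ groove · Times – 1 h at RT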
Numbers without * were called inactive; ! = a repeat was not active.

OC[C@H]1[C@H](c2ccc(C#CC3CCCC3)cc2)[C@H]2CN(CCC(F)(F)F)CCCCN21 was read as ARNT TACC3 PPI 5.
For O=C(ON=C1CCSCC1)c1ccccc1 the results were Tn6 DDE FP 11, DDE Tn7 FP inh 5, GRK2 inh 1, CAL PDZ FP-1 -5 and CAL PDZ FP-2 -2.
For Cc1ccc(S(=O)(=O)Nc2c(C)n(C)n(-c3ccccc3)c2=O)cc1 the results were ARNT TACC3 PPI 2, Tn6 DDE FP 2, DDE Tn7 FP inh 2, GRK2 inh 0, CAL PDZ FP-1 54*! and CAL PDZ FP-2 10.
Screening O=C(CC1C(=O)NCCN1Cc1cccc(F)c1)NCCCCCN1CCOCC1 (stereo not given) returned ARNT TACC3 PPI -1, Tn6 DDE FP 9, DDE Tn7 FP inh -4, GRK2 inh 0, CAL PDZ FP-1 48* and CAL PDZ FP-2 -1.
COc1ccccc1Nc1n[nH]c(=S)s1 was read as ARNT TACC3 PPI -4, Tn6 DDE FP 0, DDE Tn7 FP inh 0, GRK2 inh 0, CAL PDZ FP-1 78* and CAL PDZ FP-2 -1.
Screening COc1ccccc1N(CC(=O)N1CCN(c2ccccc2)CC1)S(=O)(=O)c1ccc(C)cc1 returned ARNT TACC3 PPI -9, Tn6 DDE FP -1, DDE Tn7 FP inh 4, GRK2 inh 2, CAL PDZ FP-1 66* and CAL PDZ FP-2 -1.
For O=C(N/N=C/c1ccc(O)cc1O)c1ccncc1 the results were ARNT TACC3 PPI 74*, Tn6 DDE FP -3, DDE Tn7 FP inh 2, GRK2 inh 1, CAL PDZ FP-1 1 and CAL PDZ FP-2 0.
Screening Nc1cc(C(=O)c2ccccc2)ccc1[N+](=O)[O-] returned ARNT TACC3 PPI 14, Tn6 DDE FP 6, DDE Tn7 FP inh -1, GRK2 inh 1, CAL PDZ FP-1 37* and CAL PDZ FP-2 -2.
`CCCN(C)C[C@H]1Oc2cc(C#Cc3cccc(OC)c3)ccc2S(=O)(=O)N([C@@H](C)CO)C[C@H]1C` gave ARNT TACC3 PPI -3.
Screening COC(=O)CCC(=O)OC1(C)C(=O)C=C2C=C(C3CC3)N(CCCOC(C)C)C=C2C1=O (stereo not given) returned ARNT TACC3 PPI 75*, GRK2 inh 5, CAL PDZ FP-1 0 and CAL PDZ FP-2 -1.
C[C@@H]1CN([C@H](C)CO)S(=O)(=O)c2ccc(C#CC(C)(C)O)cc2O[C@H]1CN(C)Cc1ccc(-c2ccccc2)cc1 was read as ARNT TACC3 PPI -5.
Screening CC(=O)NC1C(=O)N=C(SC(C)C(=O)Nc2cccc(Cl)c2)NC1=O (stereo not given) returned ARNT TACC3 PPI -3, Tn6 DDE FP -1, DDE Tn7 FP inh 5, GRK2 inh 11, CAL PDZ FP-1 -5 and CAL PDZ FP-2 0.
For O=C(COC(=O)c1cc(=O)[nH]c2ccccc12)Nc1ccc(Cl)c(S(=O)(=O)N2CCOCC2)c1 the results were ARNT TACC3 PPI 9, Tn6 DDE FP -3, DDE Tn7 FP inh -3, CAL PDZ FP-1 -7 and CAL PDZ FP-2 -5.
Screening Cc1ccc(-c2cc(C(=O)Nc3ccc4c(c3)OCCO4)c3ccccc3n2)cc1 returned ARNT TACC3 PPI -12, Tn6 DDE FP 0, DDE Tn7 FP inh -5, GRK2 inh 0, CAL PDZ FP-1 -2 and CAL PDZ FP-2 0.
Cc1nc(N)[nH]c(=O)c1CC(=O)OCCCl was read as ARNT TACC3 PPI -6, Tn6 DDE FP 10, DDE Tn7 FP inh -1, GRK2 inh 0, CAL PDZ FP-1 56* and CAL PDZ FP-2 0.
`CNS(=O)(=O)c1cccc(C(=O)OCC(=O)c2ccc3c(c2)OCCO3)c1` gave ARNT TACC3 PPI -1, Tn6 DDE FP 6, DDE Tn7 FP inh 1, CAL PDZ FP-1 45* and CAL PDZ FP-2 -1.
Cc1ccc(NC(=O)c2c(-c3ccccc3)noc2C)nc1 was read as ARNT TACC3 PPI -11, Tn6 DDE FP 6, DDE Tn7 FP inh 2, GRK2 inh 0, CAL PDZ FP-1 active and CAL PDZ FP-2 -1.
CCCC#Cc1ccc2c(c1)O[C@@H](CN(C)C(=O)CC)[C@@H](C)CN([C@@H](C)CO)S2(=O)=O was read as ARNT TACC3 PPI 6.
Screening c1ccc(-c2csc(Nc3cccnc3)n2)nc1 returned ARNT TACC3 PPI 45*, Tn6 DDE FP -3, DDE Tn7 FP inh -9, GRK2 inh 0 and CAL PDZ FP-2 0.
Screening Cc1ccc(C)c(-n2c(SCC(=O)N3CCCC3)nnc2-c2ccccn2)c1 returned ARNT TACC3 PPI 46*, Tn6 DDE FP -1, DDE Tn7 FP inh 2, GRK2 inh 4 and CAL PDZ FP-2 0.
Screening CC(C)c1cn(CC[C@@H]2CC[C@H](NC(=O)Nc3cc(Cl)cc(Cl)c3)[C@H](CO)O2)nn1 returned ARNT TACC3 PPI -6.
`CN(C)S(=O)(=O)c1cccc(NC(=O)COC(=O)c2ccc([N+](=O)[O-])o2)c1` gave ARNT TACC3 PPI 64*, Tn6 DDE FP -2, DDE Tn7 FP inh -5, GRK2 inh 1, CAL PDZ FP-1 -4 and CAL PDZ FP-2 -1.
CC(=O)N1CC[C@@H]2[C@H]1c1cc(-c3cccc(F)c3)ccc1N(C)[C@H]2CO was read as ARNT TACC3 PPI -14.
`Cc1cc(NC(=O)c2cc(C)on2)no1` gave ARNT TACC3 PPI -2, Tn6 DDE FP -1, DDE Tn7 FP inh -9, GRK2 inh 0, CAL PDZ FP-1 -3 and CAL PDZ FP-2 -2.
Screening COc1ccc(O)c(/C=N/n2c(-c3ccco3)csc2=Nc2cccnc2)c1 returned ARNT TACC3 PPI 62*, Tn6 DDE FP -4, DDE Tn7 FP inh -3, GRK2 inh 0, CAL PDZ FP-1 -2 and CAL PDZ FP-2 -2.
C[C@@H]1CCCCO[C@H](CN(C)C(=O)CCCN(C)C)[C@H](C)CN([C@@H](C)CO)C(=O)c2cc(NC(=O)Nc3ccc(F)cc3)ccc2O1 was read as ARNT TACC3 PPI 5.
For Cc1ccccc1NC(=O)Cc1nc(COC(=O)CCNS(=O)(=O)c2ccccc2)cs1 the results were ARNT TACC3 PPI -3, Tn6 DDE FP 1, DDE Tn7 FP inh 0, GRK2 inh 0, CAL PDZ FP-1 -2 and CAL PDZ FP-2 -3.
CC(=O)c1ccc(-n2nncc2C(C)(C)C)cc1 was read as ARNT TACC3 PPI -4, Tn6 DDE FP -2, DDE Tn7 FP inh 1, GRK2 inh 1, CAL PDZ FP-1 -1 and CAL PDZ FP-2 0.
`Cc1cc(Cl)c(C)c(S(=O)(=O)Oc2ccccc2NC(=O)CCC(=O)O)c1Cl` gave ARNT TACC3 PPI 28*, Tn6 DDE FP 2, DDE Tn7 FP inh 0, GRK2 inh 0, CAL PDZ FP-1 0 and CAL PDZ FP-2 0.
Screening COc1ccc(C2CN=NC23CCCc2ccccc2C3=O)cc1 (stereo not given) returned ARNT TACC3 PPI 2, Tn6 DDE FP -7, DDE Tn7 FP inh -6, GRK2 inh 1, CAL PDZ FP-1 57* and CAL PDZ FP-2 -1.
